Where “and” joins values, the source holds several entries; their conditions need not be identical. Equal values may be shown once. Read-outs that look alike come from different tables or passages of the source.
Columns and labels:
[1] = target: T1, bacteriophage T4 DNA polymerase (gp43 exo−) (Enterobacteria phage T4, UniProt P04415, D219A); type: biochemical; conditions: 150 µM dXTP, then 500 µM dGTP, quenched at 180 s; 13/20SP-mer
T1 sequence (P04415 1-898 D219A): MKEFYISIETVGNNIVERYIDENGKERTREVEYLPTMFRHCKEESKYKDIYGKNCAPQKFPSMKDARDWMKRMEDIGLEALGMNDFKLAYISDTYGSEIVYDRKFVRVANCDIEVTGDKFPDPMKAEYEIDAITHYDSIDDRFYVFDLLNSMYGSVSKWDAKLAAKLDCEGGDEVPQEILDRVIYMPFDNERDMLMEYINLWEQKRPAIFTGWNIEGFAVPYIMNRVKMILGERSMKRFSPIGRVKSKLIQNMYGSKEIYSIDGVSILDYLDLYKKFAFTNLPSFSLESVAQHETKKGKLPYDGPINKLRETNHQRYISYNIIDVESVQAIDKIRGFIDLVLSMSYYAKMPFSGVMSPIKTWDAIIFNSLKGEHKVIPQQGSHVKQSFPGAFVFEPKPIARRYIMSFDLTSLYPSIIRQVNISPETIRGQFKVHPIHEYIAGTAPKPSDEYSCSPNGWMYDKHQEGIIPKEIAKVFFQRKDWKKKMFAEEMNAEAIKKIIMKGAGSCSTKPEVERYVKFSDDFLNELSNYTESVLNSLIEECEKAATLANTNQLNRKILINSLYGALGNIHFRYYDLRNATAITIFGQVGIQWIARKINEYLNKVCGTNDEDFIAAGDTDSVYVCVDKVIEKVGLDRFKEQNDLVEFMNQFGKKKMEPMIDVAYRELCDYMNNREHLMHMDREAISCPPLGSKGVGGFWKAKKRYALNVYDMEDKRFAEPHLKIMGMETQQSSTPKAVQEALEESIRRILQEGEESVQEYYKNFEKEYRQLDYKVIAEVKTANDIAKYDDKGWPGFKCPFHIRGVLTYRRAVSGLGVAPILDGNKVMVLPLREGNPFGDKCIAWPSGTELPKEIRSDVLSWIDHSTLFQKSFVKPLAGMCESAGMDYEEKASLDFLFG
Procedure, shortened: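 Exonuclease-deficient T4 gp43 (D219A), 500 nM, with 250 nM 5′-32P-labelled 13/20SP-mer, in 25 mM Tris–OAc pH 7.5, 150 mM KOAc, 10 mM 2-mercaptoethanol and 10 mM Mg2+ at 25°C. Test nucleotide (150 µM) was inserted for 5 min, then 500 µM dGTP was added. Reactions were quenched with 350 mM EDTA and resolved on 20% sequencing gels. Extended versus non-extended primer was quantified by phosphorimaging, corrected for the zero point.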

[2] = target: T2, exonuclease-deficient bacteriophage T4 DNA polymerase (gp43 exo−) (Enterobacteria phage T4, UniProt P04415, D219A); conditions: single abasic site, cited from earlier work; for Kd: read-out: Kd, app
T2 sequence (P04415 1-898 D219A): T1 sequence (P04415 1-898 D219A)

[3] = target: T2, exonuclease-deficient bacteriophage T4 DNA polymerase (gp43 exo−); conditions: double abasic site, cited from earlier work; for Kd: read-out: Kd, app
[4] = target: T2, exonuclease-deficient bacteriophage T4 DNA polymerase (gp43 exo−); conditions: blunt end DNA, cited from earlier work; for Kd: read-out: Kd, app
[5] = target: T2, exonuclease-deficient bacteriophage T4 DNA polymerase (gp43 exo−); conditions: opposite thymine, cited from earlier work; for Kd: read-out: Kd, app
[6] = target: T1, bacteriophage T4 DNA polymerase (gp43 exo−); conditions: previously demonstrated; cited from earlier work

SMILES | Extension beyond the nucleotide paired opposite an abasic site [1] | Kd [2] [µM] | kpol [2] | kpol/Kd, app [2] | kpol [3] [s⁻¹] | kpol/Kd, app [3] | Kd [3] [µM] | kpol [4] [s⁻¹] | kpol/Kd, app [4] [M⁻¹ s⁻¹] | Kd [4] [µM] | kpol [5] [s⁻¹] | kpol/Kd, app [5] | Kd [5] [µM] | Extension beyond the nucleotide paired opposite an abasic site [6]
O=[N+]([O-])c1ccc2c(ccn2C2CC(O)C(COP(=O)(O)OP(=O)(O)OP(=O)(O)O)O2)c1 (stereo not shown) [5-NITP] | does not extend | 18 ± 3 | 126 s⁻¹ and 126 ± 7 s⁻¹ | 7 000 000 M^−1 s^−1 | 70 ± 6 | 3 890 000 M^−1 s^−1 | 18 ± 5 | 0.015 ± 0.004 | 710 | 21 ± 8 | 0.9 ± 0.1 | 100 000 M^−1 s^−1 | 9 ± 1 | –
O=P(O)(O)OP(=O)(O)OP(=O)(O)OC[C@H]1O[C@@H](n2ccc3cc(-c4ccccc4)ccc32)C[C@@H]1O [5-PhITP] | does not extend | 14 ± 3 | 53 s⁻¹ and 53 ± 4 s⁻¹ | – | 45 ± 3 | 3 750 000 M^−1 s^−1 | 12 ± 2 | 0.007 ± 0.004 | 160 | 45 ± 8 | 0.16 ± 0.01 | 6400 M⁻¹ s⁻¹ | 25 ± 7 | –
Nc1ncnc2c1ncn2[C@H]1C[C@H](O)[C@@H](COP(=O)(O)OP(=O)(O)OP(=O)(O)O)O1 [dATP] | showed extension beyond the abasic site | 35 ± 5 | 0.15 ± 0.01 s⁻¹ | 4300 M⁻¹ s⁻¹ | 0.55 ± 0.05 | 3500 M⁻¹ s⁻¹ | 157 ± 28 | – | – | – | 100 ± 10 | 10 000 000 M^−1 s^−1 | 10 ± 2 | extends beyond
Nc1nc2c(ncn2[C@H]2C[C@H](O)[C@@H](COP(=O)(O)OP(=O)(O)OP(=O)(O)O)O2)c(=O)[nH]1 [dGTP] | – | – | – | – | – | – | – | – | – | – | – | – | – | extends beyond

From paper PMC3045600 (Nucleic Acids Research, 2010)
